In ChEMBL document CHEMBL4342485, “Discovery of Potent Benzolactam IRAK4 Inhibitors with Robust in Vivo Activity” (ACS Med Chem Lett, 2020):
Active and inactive are the calls of the source. The calls are words filed in the database; no cut-off is given here.

Legend:
[1] = system: Mus musculus; assay: In vivo inhibition of IRAK4 in R848-induced C57BL/6 mouse assessed as IFN alpha levels at 3.7 mg/kg, po administered as nanosuspension at 1 hr prior to R848 challenge and measured after 1 hr by ELISA relative to control; format: functional; design: scale not given: the % may be the effect or the level left
Summary of the method: (§1)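 C57 black 6 mice were given vehicle or compound as a nanosuspension in MCT (0.5% methyl-cellulose/0.2% tween-80) across a dose range, 1 h before TLR7/8 agonist R848 (resiquimod) stimulation. Blood was drawn 1 h after R848, which is 2 h after compound. Plasma IFNα was measured by ELISA against vehicle-treated, R848-stimulated animals. Plasma drug levels were taken at the same time.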

[2] = Clearance in rat plasma at 1 mg/kg, iv or po; format: ADME, organism-based
[3] = Volume of distribution at steady state in rat at 1 mg/kg, iv or po; format: ADME, organism-based; conditions: in vivo, read-out: Vdss
[4] = Protein binding in human plasma at 5 uM incubated for 6 hrs by red equilibrium dialysis based LC-MS/MS analysis; format: ADME, cell-free
[5] = Half life in dog at 1 mg/kg, iv or po; format: ADME, organism-based, Canis lupus familiaris; conditions: in vivo
[6] = Oral bioavailability in cynomolgus monkey at 1 mg/kg; format: ADME, organism-based, Macaca fascicularis; conditions: in vivo
[7] = AUC (infinity) in cynomolgus monkey at 1 mg/kg, iv or po; format: ADME, organism-based, Macaca fascicularis; conditions: in vivo
Summary of the method: (§2)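 Separate intravenous and oral PK studies, each dosed at 1 mg/kg. Plasma AUC was extrapolated to infinity and reported in µM*h. Half-life and oral bioavailability were derived from the same studies.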

[8] = system: Mus musculus; assay: In vivo inhibition of IRAK4 in R848-induced C57BL/6 mouse assessed as IL6 level at 100 mg/kg, po administered as nanosuspension at 1 hr prior to R848 challenge and measured after 1 hr by ELISA relative to control; format: functional; design: scale not given: the % may be the effect or the level left
Summary of the method: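 C57 black 6 mice were pretreated with vehicle or a compound nanosuspension in 0.5% methyl-cellulose/0.2% tween-80 over a dose range, 1 h before R848 stimulation. Blood was sampled 1 h post-R848, and IL-6 and TNFα levels were compared with vehicle-treated, R848-stimulated mice.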

[9] = system: Mus musculus; assay: In vivo inhibition of IRAK4 in R848-induced po dosed C57BL/6 mouse assessed as inhibition of TNFalpha secretion administered as nanosuspension at 1 hr prior to R848 challenge and measured after 1 hr by ELISA; format: functional, organism-based
Summary of the method: (§3)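 C57 black 6 mice dosed with vehicle or nanosuspension in 0.5% methyl-cellulose/0.2% tween-80 across a dose range 1 h before stimulation with TLR7/8 agonist R848; blood sampled 1 h after R848 (2 h post-dose). Plasma IFNα, IL-6 and TNFα measured, IFNα by ELISA; compound plasma levels also determined.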

[10] = target: T1, Interleukin-1 receptor-associated kinase 4 (Homo sapiens, UniProt Q9NWZ3)
T1 sequence (Q9NWZ3 whole entry): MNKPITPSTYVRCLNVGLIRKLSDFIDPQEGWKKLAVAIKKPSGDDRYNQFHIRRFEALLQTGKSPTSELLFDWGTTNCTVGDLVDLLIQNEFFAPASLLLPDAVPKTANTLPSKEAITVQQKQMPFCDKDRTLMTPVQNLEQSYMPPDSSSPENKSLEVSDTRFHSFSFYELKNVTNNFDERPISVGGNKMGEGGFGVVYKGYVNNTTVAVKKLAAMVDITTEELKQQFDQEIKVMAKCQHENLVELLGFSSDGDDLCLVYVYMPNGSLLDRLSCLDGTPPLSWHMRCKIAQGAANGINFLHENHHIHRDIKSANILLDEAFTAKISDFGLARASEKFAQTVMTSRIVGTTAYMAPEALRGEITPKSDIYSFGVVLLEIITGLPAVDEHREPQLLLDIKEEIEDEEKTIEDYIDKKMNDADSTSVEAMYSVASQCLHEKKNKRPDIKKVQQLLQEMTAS

[11] = target: T1, Interleukin-1 receptor-associated kinase 4; assay: Inhibition of recombinant full-length N-terminal His6-tagged human IRAK4 expressed in baculovirus expression system using H-KKARFSRFAGSSPSQSSMVAR peptide as substrate after 90 mins by fluorescence polarisation assay
[12] = Volume of distribution at steady state in cynomolgus monkey at 1 mg/kg, iv or po; format: ADME, organism-based, Macaca fascicularis; conditions: in vivo, read-out: Vdss
[13] = Apparent permeability across apical to basolateral side in dog MDCKI cells at 10 uM measured after 60 to 180 mins by lucifer yellow dye based LC-MS/MS analysis; format: ADME, cell-based, Canis lupus familiaris; conditions: MDCK
Summary of the method: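 Apical-to-basolateral permeability measured in Madin–Darby canine kidney (MDCK) cell monolayers; reported in ×10–6 cm/s.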

[14] = Clearance in cynomolgus monkey plasma at 1 mg/kg, iv or po; format: ADME, organism-based, Macaca fascicularis
[15] = system: Mus musculus; assay: In vivo inhibition of IRAK4 in R848-induced po dosed C57BL/6 mouse assessed as inhibition of IL-6 secretion administered as nanosuspension at 1 hr prior to R848 challenge and measured after 1 hr by ELISA; format: functional, organism-based; summary of the method: as §3
[16] = Protein binding in cynomolgus monkey plasma at 5 uM incubated for 6 hrs by red equilibrium dialysis based LC-MS/MS analysis; format: ADME, cell-free, Macaca fascicularis; conditions: read-out: PPB (converted)
[17] = Oral bioavailability in mouse at 1 mg/kg; format: ADME, organism-based; conditions: in vivo
[18] = system: Mus musculus; assay: In vivo inhibition of IRAK4 in R848-induced C57BL/6 mouse assessed as IFN alpha levels at 11.1 mg/kg, po administered as nanosuspension at 1 hr prior to R848 challenge and measured after 1 hr by ELISA relative to control; format: functional; design: scale not given: the % may be the effect or the level left; summary of the method: as §1
[19] = AUC (infinity) in rat at 1 mg/kg, iv or po; format: ADME, organism-based; conditions: in vivo; summary of the method: as §2
[20] = AUC (infinity) in dog at 1 mg/kg, iv or po; format: ADME, organism-based, Canis lupus familiaris; conditions: in vivo; summary of the method: as §2
[21] = Protein binding in dog plasma at 5 uM incubated for 6 hrs by red equilibrium dialysis based LC-MS/MS analysis; format: ADME, cell-free, Canis lupus familiaris; conditions: read-out: PPB (converted)
[22] = Oral bioavailability in dog at 1 mg/kg; format: ADME, organism-based, Canis lupus familiaris; conditions: in vivo
[23] = Half life in cynomolgus monkey at 1 mg/kg, iv or po; format: ADME, organism-based, Macaca fascicularis; conditions: in vivo
[24] = Volume of distribution at steady state in mouse at 1 mg/kg, iv or po; format: ADME, organism-based; conditions: in vivo, read-out: Vdss
[25] = Clearance in dog plasma at 1 mg/kg, iv or po; format: ADME, organism-based, Canis lupus familiaris
[26] = Half life in mouse at 1 mg/kg, iv or po; format: ADME, organism-based; conditions: in vivo
[27] = AUC (infinity) in mouse at 1 mg/kg, iv or po; format: ADME, organism-based; conditions: in vivo
[28] = Half life in rat at 1 mg/kg, iv or po; format: ADME, organism-based; conditions: in vivo
[29] = system: Mus musculus; assay: In vivo inhibition of IRAK4 in R848-induced C57BL/6 mouse assessed as IFN alpha levels at 33.3 mg/kg, po administered as nanosuspension at 1 hr prior to R848 challenge and measured after 1 hr by ELISA relative to control; format: functional; design: scale not given: the % may be the effect or the level left; summary of the method: as §1
[30] = system: Mus musculus; assay: In vivo inhibition of IRAK4 in R848-induced po dosed C57BL/6 mouse assessed as inhibition of IFN alpha secretion administered as nanosuspension at 1 hr prior to R848 challenge and measured after 1 hr by ELISA; format: functional, organism-based; summary of the method: as §3
[31] = Protein binding in mouse plasma at 5 uM incubated for 6 hrs by red equilibrium dialysis based LC-MS/MS analysis; format: ADME, cell-free; conditions: read-out: PPB (converted)
[32] = Protein binding in rat plasma at 5 uM incubated for 6 hrs by red equilibrium dialysis based LC-MS/MS analysis; format: ADME, cell-free; conditions: read-out: PPB (converted)
[33] = Oral bioavailability in rat at 1 mg/kg; format: ADME, organism-based; conditions: in vivo
[34] = Volume of distribution at steady state in dog at 1 mg/kg, iv or po; format: ADME, organism-based, Canis lupus familiaris; conditions: in vivo, read-out: Vdss
[35] = system: Mus musculus; assay: In vivo inhibition of IRAK4 in R848-induced C57BL/6 mouse assessed as IFN alpha levels at 1.2 mg/kg, po administered as nanosuspension at 1 hr prior to R848 challenge and measured after 1 hr by ELISA relative to control; format: functional; design: scale not given: the % may be the effect or the level left; summary of the method: as §1
[36] = Clearance in mouse plasma at 1 mg/kg, iv or po; format: ADME, organism-based
[37] = system: Mus musculus; assay: In vivo inhibition of IRAK4 in R848-induced C57BL/6 mouse assessed as inhibition of TNF alpha secretion at 3 mg/kg, po administered as nanosuspension at 1 hr prior to R848 challenge and measured after 1 hr by ELISA; format: functional, organism-based; summary of the method: as §3

Question: Which results are given for CC(C)(O)[C@H](F)CN1Cc2cc(NC(=O)c3cnn4cccnc34)c(N3CCOCC3)cc2C1=O?
Answer: Activity [1]: -24%; clearance [2]: 9.2 mL/min/kg; Vd [3]: 0.95 L/kg; PPB [4]: 72.4%; half-life [5]: 4.1 h; bioavailability [6]: 47%; AUC(0-inf) [7]: 2.2 µM·h; Activity [8]: -64%; inhibition [9]: Dose-dependent effect; IC50 [10]: 190 nM; Ki [11]: 1.4 nM; Vd [12]: 3.7 L/kg; Papp A→B at 10 µM [13]: 9.1 to 9.2 ×10⁻⁶ cm/s; clearance [14]: 15.8 mL/min/kg; inhibition [15]: Dose-dependent effect; fraction unbound at 6 h, 5 µM [16]: 0.332; bioavailability [17]: 34%; Activity [18]: -45%; AUC(0-inf) [19]: 3.8 µM·h; AUC(0-inf) [20]: 3.1 µM·h; fraction unbound at 6 h, 5 µM [21]: 0.224; bioavailability [22]: 109%; half-life [23]: 5.4 h; Vd [24]: 2.2 L/kg; clearance [25]: 11.3 mL/min/kg; half-life [26]: 1.9 h; AUC(0-inf) [27]: 1.2 µM·h; half-life [28]: 1.6 h; Activity [29]: -53%; inhibition [30]: Dose-dependent effect; fraction unbound at 6 h, 5 µM [31]: 0.058; fraction unbound at 6 h, 5 µM [32]: 0.086; bioavailability [33]: 31%; Vd [34]: 3.7 L/kg; Activity [35]: -12%; clearance [36]: 29 mL/min/kg; inhibition [37]: Active
